Reference: ChEMBL document CHEMBL1811814, “Synthesis and evaluation of indole, pyrazole, chromone and pyrimidine based conjugates for tumor growth inhibitory activities--development of highly efficacious cytotoxic agents” (Eur J Med Chem, 2010)

How the values were obtained:
Type in all cases: functional
Set-up in all cases: scale not given: the % may be the effect or the level left
CCRF-CEM = assay: Growth inhibition of human CCRF-CEM cells assessed tumor cell growth at 10^-5 M
Outline: (§1)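 NCI 60-human-tumor-cell-line panel screen. Each compound was tested at a single concentration of 10^-5 M, and percent growth of tumor cells was recorded for each cell line. Growth inhibition was expressed from these percent-growth values.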

HL-60(TB) = assay: Growth inhibition of human HL-60(TB) cells assessed tumor cell growth at 10^-5 M
Outline: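 HL-60(TB), part of the 60-line panel, tested at a single concentration of 10^-5 M. The read-out is percent tumor cell growth relative to untreated growth.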

K562 = assay: Growth inhibition of human K562 cells assessed tumor cell growth at 10^-5 M; outline: as §1
MOLT-4 = assay: Growth inhibition of human MOLT4 cells assessed tumor cell growth at 10^-5 M; outline: as §1
A549 = assay: Growth inhibition of human A549 cells assessed tumor cell growth at 10^-5 M; outline: as §1
EKVX = assay: Growth inhibition of human EKVX cells assessed tumor cell growth at 10^-5 M; outline: as §1
HOP-62 = assay: Growth inhibition of human HOP62 cells assessed tumor cell growth at 10^-5 M; outline: as §1
HOP-92 = assay: Growth inhibition of human HOP92 cells assessed tumor cell growth at 10^-5 M; outline: as §1
NCI-H226 = assay: Growth inhibition of human NCI-H226 cells assessed tumor cell growth at 10^-5 M; outline: as §1
NCI-H23 = assay: Growth inhibition of human NCI-H23 cells assessed tumor cell growth at 10^-5 M; outline: as §1
NCI-H322M = assay: Growth inhibition of human NCI-H322M cells assessed tumor cell growth at 10^-5 M; outline: as §1
NCI-H460 = assay: Growth inhibition of human NCI-H460 cells assessed tumor cell growth at 10^-5 M; outline: as §1
NCI-H522 = assay: Growth inhibition of human NCI-H522 cells assessed tumor cell growth at 10^-5 M; outline: as §1
COLO 205 = assay: Growth inhibition of human COLO205 cells assessed tumor cell growth at 10^-5 M; outline: as §1
HCC 2998 = assay: Growth inhibition of human HCC2998 cells assessed tumor cell growth at 10^-5 M; outline: as §1
HCT-116 = assay: Growth inhibition of human HCT116 cells assessed tumor cell growth at 10^-5 M; outline: as §1
HCT-15 = assay: Growth inhibition of human HCT15 cells assessed tumor cell growth at 10^-5 M; outline: as §1
HT-29 = assay: Growth inhibition of human HT-29 cells assessed tumor cell growth at 10^-5 M; outline: as §1
KM12 = assay: Growth inhibition of human KM12 cells assessed tumor cell growth at 10^-5 M; outline: as §1
SW-620 = assay: Growth inhibition of human SW620 cells assessed tumor cell growth at 10^-5 M
Outline: (§2)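 Single-dose screen at 10^-5 M across the 60 human tumor cell line panel, run to NCI standards. The value is the percent growth of each cell line in the presence of compound. Compounds active at this dose moved on to five-concentration testing (10^-4 to 10^-8 M).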

SF-268 = assay: Growth inhibition of human SF268 cells assessed tumor cell growth at 10^-5 M; outline: as §1
SF-295 = assay: Growth inhibition of human SF295 cells assessed tumor cell growth at 10^-5 M; outline: as §1
SF-539 = assay: Growth inhibition of human SF539 cells assessed tumor cell growth at 10^-5 M; outline: as §1
SNB-19 = assay: Growth inhibition of human SNB19 cells assessed tumor cell growth at 10^-5 M; outline: as §2
SNB-75 = assay: Growth inhibition of human SNB75 cells assessed tumor cell growth at 10^-5 M; outline: as §2
U-251 = assay: Growth inhibition of human U251 cells assessed tumor cell growth at 10^-5 M; outline: as §2
LOX IMVI = assay: Growth inhibition of human LOXIMVI cells assessed tumor cell growth at 10^-5 M; outline: as §1
Malme-3M = assay: Growth inhibition of human MALME-3M cells assessed tumor cell growth at 10^-5 M; outline: as §1
M14 = assay: Growth inhibition of human M14 cells assessed tumor cell growth at 10^-5 M; outline: as §1
MDA-MB-435 = assay: Growth inhibition of human MDA-MB-435 cells assessed tumor cell growth at 10^-5 M; outline: as §1
SK-MEL-2 = assay: Growth inhibition of human SK-MEL-2 cells assessed tumor cell growth at 10^-5 M; outline: as §1
SK-MEL-28 = assay: Growth inhibition of human SK-MEL-28 cells assessed tumor cell growth at 10^-5 M; outline: as §1
SK-MEL-5 = assay: Growth inhibition of human SK-MEL-5 cells assessed tumor cell growth at 10^-5 M; outline: as §1
UACC-257 = assay: Growth inhibition of human UACC257 cells assessed tumor cell growth at 10^-5 M; outline: as §2
UACC-62 = assay: Growth inhibition of human UACC62 cells assessed tumor cell growth at 10^-5 M; outline: as §2
IGROV-1 = assay: Growth inhibition of human IGROV1 cells assessed tumor cell growth at 10^-5 M; outline: as §1
OVCAR-3 = assay: Growth inhibition of human OVCAR3 cells assessed tumor cell growth at 10^-5 M; outline: as §1
OVCAR-4 = assay: Growth inhibition of human OVCAR4 cells assessed tumor cell growth at 10^-5 M; outline: as §1
OVCAR-5 = assay: Growth inhibition of human OVCAR5 cells assessed tumor cell growth at 10^-5 M; outline: as §1
OVCAR-8 = assay: Growth inhibition of human OVCAR8 cells assessed tumor cell growth at 10^-5 M; outline: as §1
NCI/ADR-RES = assay: Growth inhibition of human NCI/ADR-RES cells assessed tumor cell growth at 10^-5 M; outline: as §1
SK-OV-3 = assay: Growth inhibition of human SKOV3 cells assessed tumor cell growth at 10^-5 M; outline: as §1
786-0 = assay: Growth inhibition of human 786-0 cells assessed tumor cell growth at 10^-5 M; outline: as §1
A498 = assay: Growth inhibition of human A498 cells assessed tumor cell growth at 10^-5 M; outline: as §1
ACHN = assay: Growth inhibition of human ACHN cells assessed tumor cell growth at 10^-5 M; outline: as §1
CAKI-1 = assay: Growth inhibition of human Caki1 cells assessed tumor cell growth at 10^-5 M; outline: as §1
RXF 393 = assay: Growth inhibition of human RXF393 cells assessed tumor cell growth at 10^-5 M; outline: as §1
SN12C = assay: Growth inhibition of human SN12C cells assessed tumor cell growth at 10^-5 M; outline: as §1
TK-10 = assay: Growth inhibition of human TK10 cells assessed tumor cell growth at 10^-5 M; outline: as §2
UO-31 = assay: Growth inhibition of human UO31 cells assessed tumor cell growth at 10^-5 M; outline: as §2
PC-3 = assay: Growth inhibition of human PC3 cells assessed tumor cell growth at 10^-5 M; outline: as §1
DU-145 = assay: Growth inhibition of human DU145 cells assessed tumor cell growth at 10^-5 M; outline: as §1
MCF7 = assay: Growth inhibition of human MCF7 cells assessed tumor cell growth at 10^-5 M; outline: as §1
MDA-MB-231 = assay: Growth inhibition of human MDA-MB-231 cells assessed tumor cell growth at 10^-5 M; outline: as §1
[1] = Growth inhibition of human Hs 578T cells assessed tumor cell growth at 10^-5 M; outline: as §1
BT-549 = assay: Growth inhibition of human BT549 cells assessed tumor cell growth at 10^-5 M; outline: as §1
T47D = assay: Growth inhibition of human T47D cells assessed tumor cell growth at 10^-5 M; outline: as §2
MDA-MB-468 = assay: Growth inhibition of human MDA-MB-468 cells assessed tumor cell growth at 10^-5 M; outline: as §1

## CC1=NN(c2cccc(Cl)c2)C(=O)/C1=C\c1cn(C(=O)c2c(Cl)cccc2Cl)c2ccccc12
CCRF-CEM
  Activity: 107.14%
HL-60(TB)
  Activity: 95.11%
K562
  Activity: 120.99%
MOLT-4
  Activity: 78.5%
A549
  Activity: 103.17%
EKVX
  Activity: 70.54%
HOP-62
  Activity: 92.85%
HOP-92
  Activity: 75.93%
NCI-H226
  Activity: 97.86%
NCI-H23
  Activity: 78.46%
NCI-H322M
  Activity: 99.91%
NCI-H460
  Activity: 102.74%
NCI-H522
  Activity: 87.52%
COLO 205
  Activity: 105.8%
HCC 2998
  Activity: 87.28%
HCT-116
  Activity: 93.25%
HCT-15
  Activity: 102.31%
HT-29
  Activity: 110.62%
KM12
  Activity: 100.84%
SW-620
  Activity: 96.65%
SF-268
  Activity: 99.71%
SF-295
  Activity: 96.99%
SF-539
  Activity: 88.35%
SNB-19
  Activity: 100.95%
SNB-75
  Activity: 81.76%
U-251
  Activity: 111.4%
LOX IMVI
  Activity: 91.86%
Malme-3M
  Activity: 100.66%
M14
  Activity: 88.55%
MDA-MB-435
  Activity: 109.08%
SK-MEL-2
  Activity: 95.14%
SK-MEL-28
  Activity: 108.69%
SK-MEL-5
  Activity: 93.87%
UACC-257
  Activity: 88.84%
UACC-62
  Activity: 84.14%
IGROV-1
  Activity: 100.26%
OVCAR-3
  Activity: 105.51%
OVCAR-4
  Activity: 94.88%
OVCAR-5
  Activity: 78.09%
OVCAR-8
  Activity: 89.79%
NCI/ADR-RES
  Activity: 90.21%
SK-OV-3
  Activity: 93.9%
786-0
  Activity: 101.2%
A498
  Activity: 102.24%
ACHN
  Activity: 90.96%
CAKI-1
  Activity: 89.11%
RXF 393
  Activity: 96.55%
SN12C
  Activity: 100.77%
TK-10
  Activity: 123.88%
UO-31
  Activity: 75.46%
PC-3
  Activity: 93.89%
DU-145
  Activity: 113.79%
MCF7
  Activity: 84.58%
MDA-MB-231
  Activity: 82.49%
[1]
  Activity: 93.53%
BT-549
  Activity: 95.67%
T47D
  Activity: 77.75%
MDA-MB-468
  Activity: 98.04%
